The sample as a whole holds a higher share of hits than the screen did.
Lung fibro prol: antiproliferative effect on LL 47 fibroblasts – human, LL 47 cells, CellTiter-Glo luminescence, primary screen; 1.1% of 85,000 active; viability, % at 10 µM; LL 47 human lung fibroblast viability, ATP luminescence; active compounds read low; AID 719, 2007;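 active = viability at or below 50% in the single dose screen; inactive = viability above 50%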;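 also: compound exposure lasted 72 h before the ATP readout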
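Material: Human LL 47 lung fibroblast cells | Input: 1,150 cells/well | Buffer or medium: IMEM plus 15% FBS | Compound dosing: 0.1% DMSO in all compound wells | Times: Overnight cell rest, 72 h compound treatment at 37 °C | Signal: CellTiter-Glo luminescence measuring cellular ATP | Measure: % viability versus median cells-only luminescence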
bCat KO growth: primary screen for growth suppressors in beta-catenin knockout HCT116 cells (colon tumor, human). HCT116 beta-catenin knockout viability, CellTiter-Glo, 60 h; active compounds read low. viability, % at 10 µM. 1.5% of 140,000 active. AID 818, 2007;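 active = viability at or under a set limit, the compound median less 4 SD, cut at about 6% in these data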
HCT116 PTEN-null: growth suppression of PTEN-null HCT116, primary screen, cell-based, CellTiter-Glo; 1.2% of 140,000 active; AID 827, 2007; viability, % at 10 µM; HCT116 PTEN-null viability, 60 h; active compounds read low;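 active = viability at or below a set limit, 4 SD under the median of all tested compounds, cut at about 3.7% in these data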;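 also: PTEN knockout HCT116 line with beta catenin targeted HCT116 as companion control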
HUVEC prolif 384: inhibitors of HUVEC proliferation, primary screen, cell-based, 384-well | CellTiter-Glo luminescence, 72 h; active compounds read low | viability, % at 10 µM (by protocol) | 1.1% of 86,000 active | AID 648, 2007;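 active = viability at or below 30%; inactive = viability above 30%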
Pyk2 oligo antag: antagonists of Pyk2 self-association, primary screen, Q293 cells, FERM NanoBiT luminescence, HTS | 0.83% of 99,000 active | z-score (the deposit names both 25 µM and 10 µM) | active compounds read low;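 active = Z-score of -3 or lower, scaled per plate to the spread of control and sample wells; inactive = z-score above -3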;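 also: negative z-score means lost luminescence so less FERM oligomerization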
H69AR inhibit: proliferation blockers of H69AR lung cancer cells, primary screen, cell-based, human, 86K library. H69AR lung tumor viability, ATP luminescence, 72 h; active compounds read low. viability, % at 10 µM. 6% of 85,000 active;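 active = viability at or below 40%; inactive = viability above 40%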;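 also: multidrug resistant small cell line overexpressing MRP-1 efflux transporter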
Each line names hits and unclear results; the compound was inactive in the other large screens.

O=C(NCc1ccco1)C1CCN(S(=O)(=O)Cc2ccccc2)CC1	bCat KO growth 0.7, HCT116 PTEN-null 0.5
Cc1ccnc(SCCn2c(N3CCOCC3)nc3c2c(=O)n(C)c(=O)n3C)n1	none (no result: bCat KO growth, HCT116 PTEN-null, Pyk2 oligo antag)
Cc1ccc(N2C(=O)C3C(c4ccccc4)N4CCCN4C3(C)C2=O)cc1 (stereo not drawn)	none (no result: Lung fibro prol, HUVEC prolif 384, Pyk2 oligo antag, H69AR inhibit)
O=C(c1ccco1)N1CCN(C(c2ccccc2Cl)c2nnnn2Cc2cccs2)CC1 (stereo not drawn)	H69AR inhibit 32.7
Cc1ccc(-c2nc3ccccc3[nH]2)cc1NC(=O)c1ccco1	none (no result: H69AR inhibit)
COc1cc2c(-c3ccc(O)cc3)nc3c(c(C)nn3-c3ccccc3)c2cc1OC	bCat KO growth 1.0, HCT116 PTEN-null 1.2 (no result: Lung fibro prol, HUVEC prolif 384, Pyk2 oligo antag, H69AR inhibit)
Cc1cccc2[nH]c(-c3ccc(NC(=O)c4ccco4)cc3)nc12	H69AR inhibit 34.6
COc1ccc(C(=O)OCC(=O)c2cc(OC)ccc2OC)c(OC)c1	bCat KO growth 0.6, HCT116 PTEN-null 0.8
[O-][N+]1=c2ccc(Nc3ccccc3)cc2=NC12CCCCC2	Lung fibro prol 12.9, bCat KO growth 1.6, HCT116 PTEN-null 1.1, HUVEC prolif 384 4.6, H69AR inhibit 1.2
C=C(C)COc1ccc(-c2[nH]ncc2Oc2ccccc2OC)c(O)c1	Pyk2 oligo antag -3.62, H69AR inhibit 1.5
COc1ccc(O[C@H]2C=C[C@@H](c3ccccc3)O[C@@H]2COC(=O)CC/C(C)=N/OC[C@@H](O)[C@H]2O[C@@H]3OC(C)(C)O[C@@H]3[C@H]2O)cc1	none (no result: Lung fibro prol, HUVEC prolif 384, Pyk2 oligo antag, H69AR inhibit)
COc1cc(/C=N/Nc2cccc(C)c2)ccc1OC(=O)c1ccco1	none (no result: Lung fibro prol, HUVEC prolif 384, Pyk2 oligo antag, H69AR inhibit)
COc1ccc(NC(=O)COC(=O)CCCN2C(=O)c3ccccc3C2=O)cc1Cl	none (no result: Lung fibro prol, HUVEC prolif 384, H69AR inhibit)
Nc1ccc(N2CCCCCC2)cc1	H69AR inhibit 2.1 (no result: Pyk2 oligo antag)
COc1cccc(-n2nnc3c(=O)n(CC(=O)N4CCC(C)CC4)cnc32)c1	none
CCCC(=O)Nc1cccc(-c2nc3cc(C)c(C)cc3o2)c1	H69AR inhibit 14
CN1CCc2c(sc3c2C(=O)NC(c2ccc(-c4cccc(Cl)c4)o2)N3)C1 (stereo not drawn)	H69AR inhibit 3.3 (no result: bCat KO growth, HCT116 PTEN-null, Pyk2 oligo antag)
COc1cc(OC)c(OC)cc1/C=C/C(=O)c1ccc(NS(=O)(=O)c2ccc(C)cc2)cc1	none (no result: Lung fibro prol, HUVEC prolif 384, Pyk2 oligo antag, H69AR inhibit)
Cc1cc(=O)n2c3c(sc2n1)C(=O)N(Cc1ccccc1)C3=O	H69AR inhibit 1.1 (no result: Pyk2 oligo antag)
CCN(CC)CCNC(=O)c1ccc2c(=O)n(CCc3ccccc3)c(=O)[nH]c2c1	none (no result: Lung fibro prol, HUVEC prolif 384, H69AR inhibit)
CC1CCN(S(=O)(=O)c2ccc(NC(=O)Cn3nnc(-c4ccccc4)n3)cc2)CC1	Lung fibro prol 28.7, H69AR inhibit 18.7
O=C(/C=C/c1c(F)cccc1Cl)c1ccc(F)cc1	bCat KO growth 4.3, HCT116 PTEN-null 2.4 (no result: Lung fibro prol, HUVEC prolif 384, H69AR inhibit)
CCCN(CCC)C(=O)c1ccc2c(c1)N(Cc1ccccc1)C(=O)CS2=O (stereo not drawn)	none (no result: Pyk2 oligo antag)
CCc1cc(C(=O)N/N=C/c2c(C)[nH]c3ccccc23)cs1	none (no result: Lung fibro prol, HUVEC prolif 384, Pyk2 oligo antag, H69AR inhibit)
O=C(CCCN1CCOCC1)c1ccc2c(c1)OCCO2	none
CCOC(=O)c1ccc(NC(=O)C2CCN(S(=O)(=O)CC)CC2)cc1	none
CCOC(=O)c1ccc(NC2=CC(=O)C(=O)c3ccccc32)cc1	Lung fibro prol 3.9, bCat KO growth 1.4, HUVEC prolif 384 5.4, Pyk2 oligo antag -4.33
CNS(=O)(=O)c1ccc(C)c(S(=O)(=O)NC)c1	none (no result: Lung fibro prol, HUVEC prolif 384, Pyk2 oligo antag, H69AR inhibit)
CCC(C(=O)OCC(=O)Nc1c(Cl)cccc1Cl)c1ccccc1 (stereo not drawn)	none (no result: Lung fibro prol, HUVEC prolif 384, Pyk2 oligo antag, H69AR inhibit)
COc1ccc(N(CC(O)Cn2cnc3ccccc32)S(=O)(=O)c2ccc(C)cc2)cc1 (stereo not drawn)	none (no result: Lung fibro prol, HUVEC prolif 384, Pyk2 oligo antag, H69AR inhibit)
CCOC(=O)N1CCN(CC(O)COc2ccc(C)cc2C(C)(C)C)CC1 (stereo not drawn)	none (no result: Lung fibro prol, HUVEC prolif 384, Pyk2 oligo antag, H69AR inhibit)
COc1cccc(C(C(=O)NC2CCCCC2)N(C(=O)c2ccco2)c2ccc(-n3cnnn3)c(C)c2)c1 (stereo not drawn)	none
O=C(Nc1ccc2oc(-c3ccccc3)nc2c1)c1ccccc1F	none
Cc1nn(-c2ccccc2)c2c1C(c1ccc(O)c(O)c1)N1C(=N2)C(Nc2ccccc2)=Nc2ccccc21 (stereo not drawn)	Lung fibro prol 39.5, bCat KO growth 1.1, HCT116 PTEN-null 1.2, HUVEC prolif 384 13.0, H69AR inhibit 20.8
O=C(OCC#CCSc1nc2ccccc2s1)c1ccco1	none
COc1ccc(NS(=O)(=O)c2cc(NC(=O)c3cccc(OCc4c(C)noc4C)c3)ccc2OC)cc1	none (no result: Lung fibro prol, HUVEC prolif 384, H69AR inhibit)
Cc1noc(C)c1COC(=O)c1cc(C)n(-c2ccccc2)c1C	Pyk2 oligo antag -3.1
CCOC(=O)C1=C(O)/C(=C/c2cn(CC(=O)NCC3CCCO3)c3ccccc23)SC1=Nc1ccc(C)cc1 (stereo not drawn)	Lung fibro prol 26.8, HUVEC prolif 384 11.6, H69AR inhibit 22.6 (no result: bCat KO growth, HCT116 PTEN-null)
O=c1[nH]c2ccccc2c2nc3ccccn3c12	H69AR inhibit 35.2

Screening data from PubChem.
